An excerpt weighted towards active compounds, which were near 2.3% of everything screened.
HGIII-sPLA2 inh – Blocks human group III sPLA2 activity; 370,000 compounds, 0.56% hits; Q9NZ20; inhibition, % at 12.2 µM; AID 743126; QFRET BODIPY PC-A2 liposome hydrolysis, fluorescence;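 active means inhibition above mean plus 3 SD of compounds lying within the high and low control bounds, cut at about 19% in these data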;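 further: 0% = median of test compound wells and 100% = no enzyme DMSO wells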
ASAP1 GAP inh – ASAP1 ArfGAP inhibition. 360,000 compounds, 0.19% hits. Q9ULH1. inhibition, % at 16.5 µM. ASAP1-stimulated ARF1 GTP hydrolysis, GDP FP detection; in the data active means inhibition above about 25%;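 further: 0% = vehicle with enzyme and substrate and 100% = no enzyme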
Target sequence (Q9ULH1 325-724 limits assumed): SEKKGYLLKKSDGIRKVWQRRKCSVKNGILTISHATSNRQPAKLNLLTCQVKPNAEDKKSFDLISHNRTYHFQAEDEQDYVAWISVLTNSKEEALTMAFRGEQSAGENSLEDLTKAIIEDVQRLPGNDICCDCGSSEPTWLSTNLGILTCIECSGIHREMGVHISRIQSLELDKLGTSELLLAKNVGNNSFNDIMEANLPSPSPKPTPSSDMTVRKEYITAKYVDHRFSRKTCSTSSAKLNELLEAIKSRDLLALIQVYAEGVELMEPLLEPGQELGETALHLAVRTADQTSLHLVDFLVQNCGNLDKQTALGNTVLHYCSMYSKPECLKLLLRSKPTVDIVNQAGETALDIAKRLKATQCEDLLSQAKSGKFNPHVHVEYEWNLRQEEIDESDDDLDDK
SKKanGAS inh – inhibitors of SKKanGAS S. pyogenes growth in kanamycin (SK-promoter or general growth effect) | inhibition, % at 7.5 µM | BacTiter-Glo, 6 h | AID 1662 | 300,000 compounds, 1.3% hits;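 active means mean replicate score, as percent of positive control median, at least 50; inconclusive means mean below 50 but one replicate at or above 50; inactive means mean and every replicate below 50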;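 further: strain carries kanamycin resistance gene driven by streptokinase promoter and grows in 40 µg/ml kanamycin; loss of luminescence reflects streptokinase promoter inhibition or plain growth inhibition; 0% = median of DMSO wells and 100% = positive control at its reference dose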
ARFGAP1 inhibitor – rat ARFGAP1 inhibition; Q62848; Arfgap1-stimulated ARF1 GTP hydrolysis, GDP FP detection; inhibition, % at 16.5 µM; 360,000 compounds, 0.26% hits;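 active means inhibition above a per-plate limit, mean inhibition of low control wells plus 3 SD, cut at about 25% in these data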;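 further: 0% = DMSO wells with enzyme and 100% = wells lacking Arfgap1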
Target sequence (Q62848 1-136 limits assumed): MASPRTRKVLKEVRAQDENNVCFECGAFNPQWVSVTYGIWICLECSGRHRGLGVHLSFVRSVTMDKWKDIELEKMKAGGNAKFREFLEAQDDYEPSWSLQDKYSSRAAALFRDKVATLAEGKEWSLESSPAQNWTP
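material = rat Arfgap1 catalytic domain, aa 1-136 | also added = human ARF1(Δ1-17)-GTP substrate | compound dosing = one concentration, 16.5 µM, DMSO 1.26% | times = GTP hydrolysis reaction 2 h at 25 °C | measured by = FP, GDP Alexa 633 tracer displaced from anti-GDP antibody, 620/688 nm | evaluation = percent inhibition of Arfgap1-stimulated GTP hydrolysis | replication = single well per compound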
Calb FLC – C. albicans growth modulation with fluconazole | C. albicans CaCi-2 + fluconazole, Alamar Blue growth, 48 h | growth inhibition, % (no concentration beside the values) | 300,000 compounds, 0.57% hits | AID 1979;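 active means growth inhibition above about 58% in most replicates, limit read from the data, passing the limit was not always enough; inconclusive means exactly half the replicates above a set limit; inactive means most replicates below a set limit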;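 further: all wells also contain fluconazole at 8 µg/ml as a sub-toxic cotreatment; 0% = median of DMSO wells and 100% = median of geldanamycin control wells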
* = called active by the depositor; ? = inconclusive; . = no result given; ! = not confirmed by another sample.

SMILES	HGIII-sPLA2 inh	ASAP1 GAP inh	SKKanGAS inh	ARFGAP1 inhibitor	Calb FLC
CCCCCCCCCCC(=O)NNC(=O)c1c(O)c2ccccc2n(CC)c1=O	.	.	100.8*	.	3.0
Cc1ccc2nc(SCC(=O)NCc3ccccc3Cl)nc(=O)n2c1	-4.7	-15.2	-9.2	-6.6	-6.3
CCCC(=O)NNC(=O)CCC(=O)Nc1ccccc1Cl	-3.3	-3.8	-0.8	5.6	1.6
O=C(CSc1nnc(-c2ccccc2)n1-c1ccccc1)Nc1ccccc1-c1ccccc1	-16.2	.	.	.	.
COc1ccc(-c2nnc(NC(=O)C3CCCN3S(=O)(=O)c3cccs3)o2)cc1 (centres undefined)	14.3	-0.8	56.4*	-3.6	-0.8
COc1ccccc1-n1c(SCC(=O)Nc2ccc(Br)cc2)nc(O)cc1=O	-5.7	16.3	64.2*	1.0	-4.9
Cc1cc2nc(-c3ccc(F)cc3)c(CC3CCCCC3)n2c(C)c1Br	1.4	13.9	.	-0.5	.
Cc1cc(C(C)(C)C)ccc1OCCCCN1CCCC1	-10.7	-11.1	-0.5	6.9	-0.4
CCN1/C(=C/c2cccc[n+]2C)Sc2ccc(OC)cc21	3.0	1.2	2.3	-0.5	98.9*
CC(C)c1ccc(O)c(NC(=S)NC(=O)c2cccnc2)c1	4.9	-8.8	-9.9	13.6	27.1
CC(=O)N1CCC(=NNC(=O)c2cc3ccccc3cc2O)CC1	4.2	3.3	10.3	12.4	82.3*
Cc1cc(C)c2ccc(N)nc2c1O	12.4	-0.6	98.6*	-0.8	107.3*
CCCOc1cc(N(CC)CC)ccc1/C=C(/C#N)c1nc2ccc(C)cc2[nH]1	-45.6	15.0	61.5*	-1.6	5.2
O=C(Nc1cc([N+](=O)[O-])ccc1O)c1cccc(NC(=O)c2ccco2)c1	-8.7	11.8	52.9*	-4.3	?
O=C(Nc1ccc(Cl)cc1)c1ccc(CN2CCc3ccccc3C2)cc1	19.7*	6.3	-2.8	2.8	2.7
Cc1ccc(Cn2c(=O)n(Cc3ccc(C(=O)NCC4COC4)cc3)c(=O)c3ccccc32)cc1	-4.0	.	.	.	.
O=c1c2ccccc2sc2ccc(NCCCN3CCOCC3)cc12	-10.6	14.8	-4.5	0.7	-5.3
Cc1ccc2nc(SCC(=O)Nc3ccc(Br)cc3)nc(=O)n2c1	2.6	-3.1	-0.5	19.6	-5.1
O=C(NC(=S)Nc1ccc(N2CCOCC2)c(Cl)c1)c1cncc(Br)c1	9.1	6.2	70.8*	5.1	8.6
CCOc1ccc(C2CC=C(C(=O)O)CN2S(=O)(=O)c2ccc(C)cc2)cc1 (centres undefined)	-12.5	.	.	.	.
CC1CCc2c(sc3ncnc(N4CCOCC4)c23)C1 (centres undefined)	1.2	4.4	0.7	9.0	87.8*
O=Cc1cc2ccccc2nc1SCc1ccc(Cl)c(Cl)c1	-0.4	-1.9	45.2	0.6	-7.1
CC1(C2CCC3(C)OC3C2)CO1 (centres undefined)	2.7	-5.8	.	0.3	.
CC(C)N1CCCCC(NC(=O)Cc2ccccc2)C1=O (centres undefined)	11.4	.	.	.	.
CC(=O)C1=C(C)NC(=S)NC1c1ccccc1 (centres undefined)	6.5	8.9	.	8.8	.
SMILES	HGIII-sPLA2 inh	ASAP1 GAP inh	SKKanGAS inh	ARFGAP1 inhibitor	Calb FLC
O=S(=O)(c1ccc(Cl)cc1)N1CCN(Cc2ccc(O)c3ncccc23)CC1	8.5	-7.9	5.7	3.3	94.6*
CCn1nc(NC(=O)c2cccs2)c2cc3ccccc3nc21	0.0	1.3	-2.5	9.3	7.6
O=C(C(=O)N1CCC(CNS(=O)(=O)Cc2ccccc2)CC1)c1cccs1	-4.0	-4.6	.	-2.7	.
O=C(/C=C/c1ccc(F)cc1)NC(=S)NNC(=O)[C@H]1C[C@@H]1c1ccccc1	15.7	1.4	84.8*	-2.3	.
O=C1NC(=Nc2ccccc2Cl)S/C1=C\c1cccc([N+](=O)[O-])c1O	-38.1	-17.4	27.6	-26.9	94.9*
CCC(=O)N1CCN(c2ccc(Cl)cc2NC(=O)c2ccc3c(c2)OCCO3)CC1	-1.7	1.6	-10.5	-1.9	89.6*
Cn1c2c(c(O)c(-c3ccccc3)c1=O)C(=O)CC(C)(C)C2	17.6	-5.3	-1.0	4.7	9.6
COc1ccc(OCC(=O)NC(=S)Nc2ccc(N3CCOCC3)c(Cl)c2)cc1	.	.	68.0*	.	-7.0
Cc1ccc(S(=O)(=O)NCC(=O)OCC(=O)N2N=C(c3ccc(Cl)cc3)CC2c2ccco2)cc1C (centres undefined)	-10.8	-1.9	70.1*	4.4	-12.8
CC(C)(C)n1cnc2cc(NCc3ccc(Br)cc3)ccc21	-12.2	2.0	16.6	-3.1	35.8
O=C(COc1ccc(Cl)cc1)Nc1ccc(C(=O)NCc2cccnc2)cc1	.	.	-2.2	.	6.3
NS(=O)(=O)c1ccc(N/N=C2/CCCCC2C2CCCCC2)c([N+](=O)[O-])c1 (centres undefined)	-9.4	11.3	76.9*	-1.1	15.4
COC(=O)[C@]12C[C@H](CC(=O)NCCc3ccccc3OC)C(=O)N(Cc3ccccc3)C1=C[C@H](C(C)(C)C)O[C@@H]2C	-3.2	-1.5	.	-12.3	.
CCOC(=O)c1cn(C2CC2)c2c(F)c(F)c(F)cc2c1=O	4.8	2.7	-19.6	1.3	-6.0
COc1ccc(/C=N/n2c(C)nc3c([nH]c4ccccc43)c2=O)cc1CN1CCCC(C)(C)C1	-1.6	-15.0	69.7*	9.8	2.5
Cc1ccccc1-c1cc(C(=O)Nc2sc(C)c(C)c2C(N)=O)c2ccccc2n1	1.6	1.6	47.0	1.5	-9.2
COc1ccc(/C=C/C(=O)NC(=S)NNC(=O)Cc2cccs2)cc1OC	14.3	8.8	67.1*	8.8	2.3
COC(=O)[C@]12C[C@H](CC(=O)N3CCN(C(=O)c4ccco4)CC3)C(=O)N(Cc3cccc4ccccc34)C1=C[C@H](C1CCCC1)O[C@@H]2C	-11.2	.	.	.	.
Cc1cccc(NC(=O)C2CCN(c3ncccn3)CC2)c1C	2.2	.	.	.	.
CCCn1c(=O)c(C(=O)Nc2ncccc2C)c(O)c2ccccc21	4.7	-15.5	54.6*	3.2	-1.7
CC/C(=C(\c1ccccc1)c1ccc(OCCN(C)C)cc1)c1ccccc1	1.9	-9.5	66.1*!	3.6	.
O=S1(=O)N=C(Nc2ccc(N3CCOCC3)c(Cl)c2)c2ccccc21	-1.3	3.8	50.2*	7.9	-3.3
COc1ccc(NC(=O)CN(C)C(=O)/C=C/c2cn(-c3ccccc3)nc2-c2ccc(F)cc2)cc1	0.6	6.2	63.1*	1.8	1.3
CC1=NN(C(N)=S)C(=O)C1N=Nc1c(C)cc(C)cc1C (centres undefined)	3.6	13.4	50.7*	11.5	-7.8
Cc1cc(C)c2nc(NNC(=O)c3ccc(S(=O)(=O)N4CC(C)CC(C)C4)cc3)sc2c1 (centres undefined)	40.6*	6.6	82.4*	-4.7	2.4
Cc1ccc(Cn2c(=O)n(CCC(=O)NCc3ccc4c(c3)OCO4)c(=O)c3ccccc32)cc1	-2.5	-12.2	-0.2	-2.7	1.1
O=C(NCc1ccccc1Cl)c1cccc(NC2=NC3CS(=O)(=O)CC3S2)c1 (centres undefined)	1.1	4.0	-3.1	2.8	-1.9
COc1ccc(C(=O)OCCCN(C)C2CN(Cc3cn(Cc4ccc([N+](=O)[O-])cc4)nn3)S(=O)(=O)C2)cc1OC (centres undefined)	8.1	.	.	.	.
Cc1cccc(OCCCN2CCC(C(O)(c3ccccc3)c3ccccc3)CC2)c1	-9.9	4.0	.	2.8	.

Screening data as filed in PubChem BioAssay.
